ChEMBL document CHEMBL1126822, “7 alpha-Methyl- and 11 beta-ethoxy-substitution of [125I]-16 alpha-iodoestradiol: effect on estrogen receptor-mediated target tissue uptake” (J Med Chem, 1993)

Target: Estrogen receptor (Mus musculus) (UniProt O08537+P19785)
Experiment: Binding affinity at murine estrogen receptor by [3H]estradiol displacement.
Assay type: protein assay
How it was run: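 Competitive binding in murine uterine cytoplasmic extracts, incubated 18 h at 0-4 °C with 20 nM [3H]estradiol, with or without competing steroids from 2 nM to 20 μM. RBA = 100 × ratio of competitor to unlabeled estradiol concentration giving 50% competition of specific [3H]estradiol binding. Mean of three experiments with SD.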

Chain of Estrogen receptor (Mus musculus) (O08537 whole entry, looked up): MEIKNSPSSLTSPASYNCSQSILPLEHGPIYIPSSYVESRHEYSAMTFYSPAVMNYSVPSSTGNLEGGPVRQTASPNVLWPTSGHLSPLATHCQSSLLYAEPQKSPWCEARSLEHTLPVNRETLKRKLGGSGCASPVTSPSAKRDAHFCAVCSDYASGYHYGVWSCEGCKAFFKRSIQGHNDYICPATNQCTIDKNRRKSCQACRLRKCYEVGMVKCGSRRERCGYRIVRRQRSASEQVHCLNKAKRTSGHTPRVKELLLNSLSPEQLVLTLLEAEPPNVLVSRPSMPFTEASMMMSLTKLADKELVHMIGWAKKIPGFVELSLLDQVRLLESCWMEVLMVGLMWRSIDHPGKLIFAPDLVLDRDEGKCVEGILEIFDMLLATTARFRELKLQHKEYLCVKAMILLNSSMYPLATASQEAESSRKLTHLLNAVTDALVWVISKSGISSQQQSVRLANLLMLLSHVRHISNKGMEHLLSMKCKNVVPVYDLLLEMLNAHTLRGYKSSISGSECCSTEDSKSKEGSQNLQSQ
Chain of Estrogen receptor (Mus musculus) (P19785 whole entry, looked up): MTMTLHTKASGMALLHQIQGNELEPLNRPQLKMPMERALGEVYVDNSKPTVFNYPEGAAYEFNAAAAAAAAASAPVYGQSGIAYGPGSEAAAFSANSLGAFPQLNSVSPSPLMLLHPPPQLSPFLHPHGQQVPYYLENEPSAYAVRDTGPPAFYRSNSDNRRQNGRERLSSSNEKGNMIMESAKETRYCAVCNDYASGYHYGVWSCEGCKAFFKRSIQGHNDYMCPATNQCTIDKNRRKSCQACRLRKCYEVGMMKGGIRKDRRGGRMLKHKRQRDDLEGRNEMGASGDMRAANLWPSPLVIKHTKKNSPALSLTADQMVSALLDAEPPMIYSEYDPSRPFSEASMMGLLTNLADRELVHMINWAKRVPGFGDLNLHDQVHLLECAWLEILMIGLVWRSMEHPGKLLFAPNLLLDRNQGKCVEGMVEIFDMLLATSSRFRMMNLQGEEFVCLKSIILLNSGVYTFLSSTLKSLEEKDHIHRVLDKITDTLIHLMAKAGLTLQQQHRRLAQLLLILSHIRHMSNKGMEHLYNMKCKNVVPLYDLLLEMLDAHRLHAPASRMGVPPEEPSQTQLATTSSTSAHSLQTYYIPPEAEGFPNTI

Structure (SMILES) | relative binding affinity (RBA)
CCO[C@H]1C[C@]2(C)[C@@H](O)[C@H](Cl)C[C@H]2[C@@H]2CCc3cc(O)ccc3[C@H]21 | 14.9
C[C@@H]1Cc2cc(O)ccc2[C@H]2CC[C@]3(C)C(=O)[C@@H](Br)C[C@H]3[C@H]12 | 5.3
CO[C@H]1C[C@]2(C)[C@@H](O)[C@H](Br)C[C@H]2[C@@H]2CCc3cc(O)ccc3[C@H]21 | 20
CCO[C@H]1C[C@]2(C)[C@@H](O)[C@@H](Br)C[C@H]2[C@@H]2CCc3cc(O)ccc3[C@H]21 | 0.6
C[C@@H]1Cc2cc(O)ccc2[C@H]2CC[C@]3(C)[C@@H](O)[C@H](Cl)C[C@H]3[C@H]12 | 71.5
CCO[C@H]1C[C@]2(C)[C@@H](O)[C@H](Br)C[C@H]2[C@@H]2CCc3cc(O)ccc3[C@H]21 | 16.8
C[C@@H]1Cc2cc(O)ccc2[C@H]2CC[C@]3(C)[C@H](O)[C@H](Cl)C[C@H]3[C@H]12 | 16.6
CCO[C@H]1C[C@]2(C)C(=O)[C@H](Cl)C[C@H]2[C@@H]2CCc3cc(O)ccc3[C@H]21 | 0.8
C[C@@H]1Cc2cc(O)ccc2[C@H]2CC[C@]3(C)[C@@H](O)[C@@H](Cl)C[C@H]3[C@H]12 | 4.3
CCO[C@H]1C[C@]2(C)[C@H](O)[C@H](Cl)C[C@H]2[C@@H]2CCc3cc(O)ccc3[C@H]21 | 0.8
CCO[C@H]1C[C@]2(C)C(=O)[C@H](Br)C[C@H]2[C@@H]2CCc3cc(O)ccc3[C@H]21 | 0.8
C[C@@H]1Cc2cc(O)ccc2[C@H]2CC[C@]3(C)[C@@H](O)[C@@H](Br)C[C@H]3[C@H]12 | 7.1
C[C@@H]1Cc2cc(O)ccc2[C@H]2CC[C@]3(C)[C@H](O)[C@H](Br)C[C@H]3[C@H]12 | 13.6
C[C@@H]1Cc2cc(O)ccc2[C@H]2CC[C@]3(C)C(=O)[C@H](Br)C[C@H]3[C@H]12 | 28.4
C[C@@H]1Cc2cc(O)ccc2[C@H]2CC[C@]3(C)C(=O)[C@H](Cl)C[C@H]3[C@H]12 | 33.8
CCO[C@H]1C[C@]2(C)[C@H](O)[C@H](Br)C[C@H]2[C@@H]2CCc3cc(O)ccc3[C@H]21 | 1.1
C[C@@H]1Cc2cc(O)ccc2[C@H]2CC[C@]3(C)[C@@H](O)[C@H](Br)C[C@H]3[C@H]12 | 79.1
